Measurements as given in ChEMBL document CHEMBL1687898, “Structure-activity relationships in glycosylated 2-phenyl-indoles, 2-phenyl-benzo[b]thiophenes and 2-phenyl-benzo[b]furans as DNA binding and potential antitumor agents” (Bioorg Med Chem, 2011).

How the values were obtained:
HT-29 [1] = experiment: Cytotoxicity against human HT-29 cells assessed as cell viability at 25 uM by MTS assay; type: functional; settings: read-out: Activity
Outline: (§1)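 Cells kept in DMEM high glucose with 10% FBS and 2 mM L-glutamine, 37 °C, 5% CO2, and seeded at 1 × 10⁴ cells/well. After 24 h, switched to serum-free DMEM-F12 with albumin, transferrin and insulin, with or without compound. Incubated 3 days at 37 °C in triplicate to quintuplicate wells. MTS added for 2–2.5 h and read at 490 nm. Viability given as % of media-only control. IC50 from Boltzmann nonlinear regression.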

Nucleic Acid [2] = experiment: Displacement of ethidium bromide from herring sperm DNA assessed as compound concentration required to 50% fluorescence loss of EtBr by FID assay; type: nucleic-acid assay; settings: Clupeidae
Outline: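 Multiple-point FID in the same system: 0.2 µL aliquots of 10 mM DMSO stock added stepwise, fluorescence read after each addition, until 50% loss of EtBr fluorescence. Apparent binding constant K_Ligand = K_EtBr × [EtBr]/[Ligand]50%.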

MCF7 [3] = experiment: Cytotoxicity against human MCF7 cells by MTS assay; type: functional, cell-based; outline: as §1
HepG2 [4] = experiment: Cytotoxicity against human HepG2 cells by MTS assay; type: functional, cell-based; outline: as §1
MCF7 [5] = experiment: Cytotoxicity against human MCF7 cells assessed as cell viability at 25 uM by MTS assay; type: functional; settings: read-out: Activity; outline: as §1
Nucleic Acid [6] = experiment: Displacement of ethidium bromide from herring sperm DNA assessed as remaining ethidium bromide at 50 uM by FID assay; type: nucleic-acid assay; settings: Clupeidae
Outline: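 Single-point FID. Read EtBr (5 µM) in BPE buffer (pH 7.0), exc 520 nm, em 540–700 nm, then read again with sheared herring sperm DNA added; the intensity difference is 100%. Compound added from 10 mM DMSO stock to a final 50 µM, equilibrated ~3 min, rescanned until steady. % EtBr remaining is the mean of triplicates.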

HT-29 [7] = experiment: Cytotoxicity against human HT-29 cells by MTS assay; type: functional, cell-based; outline: as §1
HepG2 [8] = experiment: Cytotoxicity against human HepG2 cells assessed as cell viability at 25 uM by MTS assay; type: functional; settings: read-out: Activity; outline: as §1
Nucleic Acid [9] = experiment: Displacement of ethidium bromide from herring sperm DNA assessed as remaining ethidium bromide at 100 uM by FID assay; type: nucleic-acid assay; settings: Clupeidae
Nucleic Acid [10] = experiment: Displacement of ethidium bromide from herring sperm DNA assessed as remaining ethidium bromide at 20 uM by FID assay; type: nucleic-acid assay; settings: Clupeidae
HepG2 [11] = experiment: Cytotoxicity against human HepG2 cells assessed as cell viability at 100 uM by MTS assay; type: functional; settings: read-out: Activity
HT-29 [12] = experiment: Cytotoxicity against human HT-29 cells assessed as cell viability at 100 uM by MTS assay; type: functional; settings: read-out: Activity
MCF7 [13] = experiment: Cytotoxicity against human MCF7 cells assessed as cell viability at 100 uM by MTS assay; type: functional; settings: read-out: Activity

Row | Structure (SMILES) | viability at 25 µM (HT-29 [1]) [%] | Activity (Nucleic Acid [2]) [µM] | IC50 (MCF7 [3]) [µM] | IC50 (HepG2 [4]) [µM] | viability at 25 µM (MCF7 [5]) [%] | Activity (Nucleic Acid [6]) [%] | IC50 (HT-29 [7]) [µM] | viability at 25 µM (HepG2 [8]) [%] | Activity (Nucleic Acid [9]) [%] | Activity (Nucleic Acid [10]) [%] | viability at 100 µM (HepG2 [11]) [%] | viability at 100 µM (HT-29 [12]) [%] | viability at 100 µM (MCF7 [13]) [%]
1 | C[C@@H]1O[C@H](OCC#Cc2c(-c3ccccc3)sc3ccccc23)CC[C@@H]1N | < 1 | 45 | 7.7 | 4.9 | < 1 | 26.6 | 4.6 | < 1 |  |  |  |  | 
2 | C[C@@H]1O[C@@H](OCC#Cc2c(-c3ccccc3)sc3ccccc23)CC[C@@H]1N |  |  |  |  |  | 79.9 |  |  | 79.9 |  |  |  | 
3 | CC(=O)O[C@@H]1CC[C@@H](OCC#Cc2c(-c3ccccc3)oc3ccccc23)O[C@H]1C | 9 |  |  | 20.9 | 78 |  | 10.7 | 15 |  |  |  |  | 
4 | C[C@@H]1O[C@@H](OCCCc2c(-c3ccccc3)sc3ccccc23)CC[C@@H]1N | < 1 |  | 11.8 | 7.5 | < 1 |  | 8.2 | < 1 | 51.9 |  |  |  | 
5 | CC(=O)O[C@@H]1CC[C@H](OCC#Cc2c(-c3ccccc3)sc3ccccc23)O[C@H]1C | < 1 |  |  | 12.3 | 27 |  | 7.2 | < 1 |  |  |  |  | 
6 | CC(=O)O[C@@H]1CC[C@H](OCCCc2c(-c3ccccc3)sc3ccccc23)O[C@H]1C | 9 |  |  |  | 47 |  | 10.2 | 72 |  |  |  |  | 
7 | C[C@@H]1O[C@H](OCC#Cc2c(-c3ccccc3)oc3ccccc23)CC[C@@H]1N | < 1 | 55 | 8.3 | 6.7 | < 1 | 26.9 | 5.4 | < 1 |  | > 100 |  |  | 
8 | Cc1ccc(S(=O)(=O)n2c(-c3ccccc3)c(C#CCO[C@H]3CC[C@@H](O)[C@H](C)O3)c3ccccc32)cc1 | 54 |  |  |  | 40 | 111 |  | 27 |  |  |  |  | 
9 | CC(=O)O[C@@H]1CC[C@@H](OCC#Cc2c(-c3ccccc3)sc3ccccc23)O[C@H]1C | < 1 |  |  | 15.7 | 40 |  | 10 | 8 |  |  |  |  | 
10 | C[C@@H]1O[C@@H](OCCCc2c(-c3ccccc3)oc3ccccc23)CC[C@@H]1N | < 1 |  | 13.8 | 7.7 | < 1 |  | 6.9 | < 1 | 43.5 |  |  |  | 
11 | C[C@@H]1O[C@@H](OCC#Cc2c(-c3ccccc3)oc3ccccc23)CC[C@H]1O | 3 |  |  | 15.3 | 38 | 96.7 | 13.1 | < 1 |  |  |  |  | 
12 | CC(=O)O[C@@H]1CC[C@H](OCCCc2c(-c3ccccc3)oc3ccccc23)O[C@H]1C | 19 |  |  |  | 53 |  | 17.8 | 42 |  |  |  |  | 
13 | C[C@@H]1O[C@H](OCC#Cc2c(-c3ccccc3)oc3ccccc23)CC[C@H]1O | 7 |  |  | 22.3 | 29 | 103 | 12.4 | 6 |  |  |  |  | 
14 | CC(=O)O[C@@H]1CC[C@H](OCC#Cc2c(-c3ccccc3)oc3ccccc23)O[C@H]1C | 8 |  |  | 19.2 | 24 |  | 11.8 | 5 |  |  |  |  | 
15 | Cc1ccc(S(=O)(=O)n2c(-c3ccccc3)c(C#CCO[C@@H]3CC[C@@H](O)[C@H](C)O3)c3ccccc32)cc1 | 24 |  |  | 18.6 | 33 | 109 |  | 5 |  |  |  |  | 
16 | Cc1ccc(S(=O)(=O)n2c(-c3ccccc3)c(C#CCO[C@@H]3CC[C@H](N)[C@H](C)O3)c3ccccc32)cc1 | < 1 | 55 | 5.3 | 5 | < 1 | 19.8 | 5.3 | < 1 |  | > 100 |  |  | 
17 | C[C@@H]1O[C@H](OCC#Cc2c(-c3ccccc3)sc3ccccc23)CC[C@H]1O | 2 |  |  | 13.6 | 23 | 99.9 | 12.8 | 7 |  |  |  |  | 
18 | C[C@@H]1O[C@@H](OCC#Cc2c(-c3ccccc3)sc3ccccc23)CC[C@@H]1O | 10 |  |  | 15.6 | 56 |  | 13.4 | 10 |  |  |  |  | 
19 | OCCCc1c(-c2ccccc2)sc2ccccc12 | < 1 |  |  |  | 79 |  | 16.3 | 87 |  |  | < 1 | < 1 | < 1
20 | C[C@@H]1O[C@@H](OCC#Cc2c(-c3ccccc3)sc3ccccc23)CC[C@H]1O | 6 |  |  | 16.4 | 51 | 103 | 11.1 | 25 |  |  |  |  | 
21 | OCCCc1c(-c2ccccc2)oc2ccccc12 | 76 |  |  |  | 94 |  |  | 91 |  |  | < 1 | < 1 | 16
22 | C[C@@H]1O[C@@H](OCC#Cc2c(-c3ccccc3)oc3ccccc23)CC[C@@H]1N |  |  |  |  |  | 68.5 |  |  | 68.5 |  |  |  | 
23 | C[C@@H]1O[C@@H](OCCCc2c(-c3ccccc3)oc3ccccc23)CC[C@H]1O | 25 |  |  |  | 65 |  | 16.9 | 62 |  |  |  |  | 
24 | C[C@@H]1O[C@@H](OCCCc2c(-c3ccccc3)sc3ccccc23)CC[C@H]1O | 19 |  |  |  | 68 |  | 15.3 | 84 |  |  |  |  | 
25 | C[C@@H]1O[C@@H](OCC#Cc2c(-c3ccccc3)sc3ccccc23)CC[C@@H]1OC(=O)c1ccccc1 | 81 |  |  |  | 100 |  |  | 99 |  |  |  |  | 
26 | C[C@@H]1O[C@@H](OCC#Cc2c(-c3ccccc3)sc3ccccc23)CC[C@H]1OC=O |  |  |  | 17.4 | 37 |  | 7.7 | < 1 |  |  |  |  | 
27 | C[C@@H]1O[C@@H](OCC#Cc2c(-c3ccccc3)sc3ccccc23)CC[C@H]1N | < 1 |  | 6.6 | 4.7 | < 1 |  | 5.3 | < 1 |  |  |  |  | 
28 | Cc1ccc(S(=O)(=O)n2c(-c3ccccc3)c(C#CCO[C@H]3CC[C@H](N)[C@H](C)O3)c3ccccc32)cc1 |  |  |  |  |  | 38.6 |  |  |  |  |  |  | 
29 | C[C@@H]1O[C@@H](OCC#Cc2c(-c3ccccc3)sc3ccccc23)CC[C@@H]1OC=O | 2 |  |  | 19.8 | 59 |  | 12.6 | 17 |  |  |  |  | 
